The full list was thinned out, with hits kept by preference.
INS-1E rescue = protection of INS-1E cells from cytokine death, primary screen, ATP luminescence, single point; INS-1E cytokine-induced death, 48 h; normalised: neutral wells 0, positive control 100; protection from cytokine-induced ATP loss, % at 10 µM; 20,000 compounds, 0.1% hits;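 active = mean replicate protection from cytokine-induced ATP loss at least 50% and at least 75% of replicates each reaching 50%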
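Test system: INS-1E rat cells | Quantity: 8000 cells per well | Medium: Phenol-red-free RPMI with 5% fetal bovine serum | Reagent: Cytokine cocktail of IFN-γ, TNF-α and IL-1β | Doses: One compound concentration, pin transfer | Timing: 48 h co-treatment, 10 min post-lysis read | Technique: Luminescent ATP assay (CellTiter-Glo)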
A1 apoptosis 2 = A1 inhibitors via caspase activation, primary screen, cell-based, luminescence, HTS, two replicates; 24,000 tested, under 10 active; caspase activation, % (concentration not given with the values); AID 2465, 2010; MEF A1-2A-BIM cells, caspase-Glo luminescence, 3 h; percent of clofoctol response, DMSO zero; in the data active = caspase activation above about 5.9%
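Test system – A1-2A-BIM-expressing MEF cells · Input – 2500 cells/well · Medium – RPMI-1640 growth medium with 10% FBS · Compound dosing – 50 nL pinned compound · Timing – 3 h compound exposure at 37 °C · Technique – Caspase-Glo luminescence (DEVD substrate) · Evaluation – Caspase-3/7 activity from luminescence increase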
T cruzi HTS = inhibitors of intracellular Trypanosoma cruzi, primary screen, cell-based, plate reader, single point, set 2. intracellular Trypanosoma cruzi in host cells. activity score (inhibition), % at 5.01 µM. 22,000 compounds, 4.9% hits; in the data active = activity score above about 55%;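 note: parasites and compound incubated about four days before reading; 0% = median of neutral control wells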
The depositor's hits bear a star.

C[C@@H]1CN([C@H](C)CO)C(=O)c2cccc(NC(=O)c3nc4ccccc4s3)c2O[C@@H]1CN(C)C(=O)Nc1ccccc1 was read as INS-1E rescue -4, A1 apoptosis 2 -1 and T cruzi HTS 4.
Screening C[C@@H]1CN([C@H](C)CO)C(=O)c2cc(NS(=O)(=O)c3ccc(F)cc3)ccc2O[C@@H](C)CCCCO[C@@H]1CN(C)C(=O)Cc1ccccc1 returned A1 apoptosis 2 0.
`C[C@@H]1CCCCO[C@H](CN(C)Cc2ccc(C(F)(F)F)cc2)[C@@H](C)CN([C@H](C)CO)C(=O)c2cc(NS(=O)(=O)c3ccc(Cl)cc3)ccc2O1` gave INS-1E rescue -31, A1 apoptosis 2 2 and T cruzi HTS 69*.
`COc1ccc(NC(=O)Nc2cccc3c2O[C@H](CN(C)S(=O)(=O)c2ccc(OC)cc2)[C@@H](C)CN([C@H](C)CO)C3=O)cc1` gave INS-1E rescue 2, A1 apoptosis 2 0 and T cruzi HTS -11.
Screening C[C@@H]1CCCCO[C@H](CN(C)Cc2ccc(Cl)c(Cl)c2)[C@H](C)CN([C@@H](C)CO)C(=O)c2cc(NC(=O)Nc3ccc(C(F)(F)F)cc3)ccc2O1 returned A1 apoptosis 2 -1.
C[C@H](CO)N1C[C@H](C)[C@H](CN(C)C(=O)Nc2cccc3ccccc23)Oc2ncc(C#CC(C)(C)O)cc2C1=O was read as T cruzi HTS -9.
For C[C@H]1CN([C@@H](C)CO)C(=O)c2cccc(NC(=O)c3ccncc3)c2O[C@@H]1CN(C)Cc1ccc2c(c1)OCO2 the results were INS-1E rescue -5, A1 apoptosis 2 0 and T cruzi HTS 78*.
Screening C[C@@H]1CN([C@@H](C)CO)C(=O)c2cccc(NC(=O)C3CCCCC3)c2O[C@H]1CN(C)Cc1ccc(-c2ccccc2)cc1 returned INS-1E rescue -39 and T cruzi HTS 71*.
C[C@H](CO)N1C[C@H](C)[C@@H](CN(C)C(=O)Nc2ccc3c(c2)OCO3)Oc2c(NC(=O)Nc3ccc(F)cc3)cccc2C1=O was read as INS-1E rescue 0, A1 apoptosis 2 0 and T cruzi HTS -14.
`C[C@H]1CN([C@@H](C)CO)C(=O)Cc2cc(NC(=O)Cc3cn(C)c4ccccc34)ccc2O[C@H]1CN(C)Cc1ccc(C(=O)Nc2ccccc2N)cc1` gave INS-1E rescue 12 and T cruzi HTS 66*.
`COc1ccc(CN(C)C[C@H]2Oc3ccc(NC(=O)C4CC4)cc3C(=O)N([C@@H](C)CO)C[C@H]2C)cc1` gave INS-1E rescue 2, A1 apoptosis 2 -1 and T cruzi HTS -3.
`CC(C)NC(=O)Nc1ccc2c(c1)CC(=O)N([C@H](C)CO)C[C@@H](C)[C@@H](CN(C)Cc1ccc3c(c1)OCO3)O2` gave INS-1E rescue 0, A1 apoptosis 2 0 and T cruzi HTS 2.
C[C@@H]1CN([C@H](C)CO)C(=O)Cc2cc(NC(=O)Cc3ccccc3)ccc2O[C@H]1CN(C)C was read as INS-1E rescue 10 and T cruzi HTS -28.
`C[C@@H]1CN([C@H](C)CO)C(=O)Cc2cc(NC(=O)Nc3cccc4ccccc34)ccc2O[C@@H]1CN(C)Cc1ccc(-c2ccccc2)cc1` gave INS-1E rescue -2, A1 apoptosis 2 1 and T cruzi HTS inconclusive.
`Cc1ccc(S(=O)(=O)N(C)C[C@@H]2OCCCC[C@H](C)Oc3ccc(NS(C)(=O)=O)cc3C(=O)N([C@H](C)CO)C[C@@H]2C)cc1` gave A1 apoptosis 2 0.
`COc1ccc(NC(=O)N(C)C[C@@H]2Oc3ccc(NC(=O)CCC(F)(F)F)cc3CC(=O)N([C@H](C)CO)C[C@H]2C)cc1` gave INS-1E rescue 13, A1 apoptosis 2 0 and T cruzi HTS -11.
For C[C@H](CO)N1C[C@H](C)[C@H](CN(C)Cc2ccc(Cl)c(Cl)c2)Oc2c(NC(=O)Nc3ccc(C(F)(F)F)cc3)cccc2C1=O the results were INS-1E rescue -43, A1 apoptosis 2 0 and T cruzi HTS 63*.
`C[C@@H]1CN([C@@H](C)CO)C(=O)c2cccc(NC(=O)C3CCCCC3)c2O[C@@H]1CN(C)S(=O)(=O)c1ccccc1` gave INS-1E rescue -2 and T cruzi HTS 57*.
Screening COc1ccc(S(=O)(=O)Nc2ccc3c(c2)CC(=O)N([C@@H](C)CO)C[C@H](C)[C@@H](CN(C)Cc2ccc(-c4ccccc4)cc2)O3)cc1 returned INS-1E rescue -66 and T cruzi HTS 73*.
COc1ccc(S(=O)(=O)N(C)C[C@H]2Oc3c(NC(=O)Nc4ccc(C(F)(F)F)cc4)cccc3C(=O)N([C@H](C)CO)C[C@@H]2C)cc1 was read as INS-1E rescue -18, A1 apoptosis 2 -1 and T cruzi HTS inconclusive.
C[C@H]1CN([C@@H](C)CO)C(=O)c2cccc(NC(=O)c3nc4ccccc4s3)c2O[C@@H]1CN(C)Cc1ccc2c(c1)OCO2 was read as INS-1E rescue -27 and T cruzi HTS 59*.
COc1ccc(S(=O)(=O)Nc2ccc3c(c2)C(=O)N([C@@H](C)CO)C[C@@H](C)[C@@H](CN(C)S(=O)(=O)c2cn(C)cn2)OCCCC[C@@H](C)O3)cc1 was read as A1 apoptosis 2 0.
For C[C@@H]1CN([C@@H](C)CO)C(=O)c2cc(NC(=O)CCCCCC(=O)Nc3ccccc3N)ccc2O[C@@H]1CN(C)Cc1ccc2c(c1)OCO2 the results were INS-1E rescue -1, A1 apoptosis 2 1 and T cruzi HTS -7.
`COc1ccc(S(=O)(=O)Nc2ccc3c(c2)CC(=O)N([C@H](C)CO)C[C@H](C)[C@H](CN(C)Cc2ccc(Oc4ccccc4)cc2)O3)cc1` gave INS-1E rescue -16 and T cruzi HTS 22.
`CCO[C@@H]1OC(C(=O)N2CCCCCCC2)=C[C@H](C)[C@H]1CCCO` gave A1 apoptosis 2 0.
Screening C[C@@H]1CN([C@H](C)CO)C(=O)c2cc(NC(=O)Nc3ccc(F)cc3)ccc2O[C@@H](C)CCCCO[C@H]1CN(C)S(=O)(=O)c1cn(C)cn1 returned A1 apoptosis 2 0.
`C[C@@H]1CN([C@H](C)CO)C(=O)Cc2cc(NC(=O)CCCCCC(=O)Nc3ccccc3N)ccc2O[C@H]1CN(C)C(=O)Nc1ccccc1` gave A1 apoptosis 2 1.
Screening C[C@@H]1CN([C@@H](C)CO)C(=O)Cc2cc(NS(=O)(=O)c3ccccc3)ccc2O[C@@H]1CN(C)Cc1ccc(Cl)c(Cl)c1 returned INS-1E rescue -28 and T cruzi HTS 53.
`C[C@@H]1CN([C@H](C)CO)C(=O)Cc2cc(NC(=O)Nc3cccc4ccccc34)ccc2O[C@H]1CN(C)Cc1ccccc1` gave INS-1E rescue -7 and T cruzi HTS 79*.
C[C@@H]1CN([C@@H](C)CO)C(=O)c2cc(NC(=O)Nc3ccc4c(c3)OCO4)ccc2O[C@H]1CN(C)Cc1ccc(C(=O)Nc2ccccc2N)cc1 was read as INS-1E rescue -19, A1 apoptosis 2 0 and T cruzi HTS 55.
C[C@@H]1CN([C@H](C)CO)C(=O)c2cccc(NC(=O)c3nc4ccccc4s3)c2O[C@@H]1CN(C)S(=O)(=O)c1ccc(Cl)cc1 was read as INS-1E rescue -19, A1 apoptosis 2 0 and T cruzi HTS 43.
